Test results reported in ChEMBL document CHEMBL1135477, “Antifungal agents. 10. New derivatives of 1-[(aryl)[4-aryl-1H-pyrrol-3-yl]methyl]-1H-imidazole, synthesis, anti-candida activity, and quantitative structure-analysis relationship studies” (J Med Chem, 2002).
Converted amounts (≈) assume the structure as drawn.

Columns and labels:
Assay type in all cases: functional
[1] = test system: Candida albicans; experiment: In vitro antifungal activity against 40 strains of Candida albicans at pH 5.8; (percent of resistant species at 256 ug/mL)
Method in brief: (§1)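 Broth serial-dilution test in Sabouraud broth at pH 7.2 or 5.8, against 40 fresh clinical C. albicans isolates from hospitalized patients. Inocula were 10³/mL, pre-grown 18 h at 37 °C in Sabouraud dextrose broth. Compound from a DMSO/water stock was twofold-diluted over 0.25–256 µg/mL. Visible growth was read at 24 h, 37 °C.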

[2] = test system: Candida albicans; experiment: In vitro antifungal activity against 40 strains of Candida albicans at pH 7.2
Method in brief: (§2)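 Broth serial-dilution MIC against 40 clinical C. albicans isolates from hospitalized patients, grown in Sabouraud broth at pH 7.2 or 5.8. Cells were pre-grown 18 h at 37 °C, inoculated at 10³/mL, and read at 24 h, 37 °C. Doubling dilutions ran 0.25–256 μg/mL from a DMSO/water solution. MIC was the lowest concentration with no visible growth against a DMSO/water blank.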

[3] = test system: Candida; experiment: Tested In vitro for antifungal activity against Candida species. at pH 7.2; value ranges from 256 to >256
Method in brief: (§3)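 Liquid serial-dilution MIC against 3 freshly isolated clinical Candida strains (two C. glabrata, one C. krusei) in Sabouraud broth at pH 7.2 or 5.8. Inoculum was 10³/mL after 18 h pre-culture at 37 °C, read at 24 h, 37 °C. Range was 0.25–256 μg/mL. Endpoint was no visible growth versus a DMSO/water blank.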

[4] = test system: Candida; experiment: Tested In vitro for antifungal activity against Candida species. at pH 7.2; method in brief: as §3
[5] = test system: Candida albicans; experiment: In vitro antifungal activity against 40 strains of Candida albicans at pH 7.2; (percent of resistant species at 256 ug/mL); method in brief: as §1
[6] = test system: Candida; experiment: Tested in vitro for antifungal activity against Candida species. at pH 5.8; method in brief: as §3
[7] = test system: Candida albicans; experiment: In vitro antifungal activity against 40 strains of Candida albicans at pH 7.2; minimum inhibitory concentration ( range is from 32 to 128); method in brief: as §2
[8] = test system: Candida; experiment: Tested In vitro for antifungal activity against Candida species. at pH 7.2; (percent of resistant species at 256 ug/mL)
Method in brief: (§4)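 Broth serial-dilution test in Sabouraud broth at pH 7.2 or 5.8, against 3 fresh clinical non-albicans isolates (two C. glabrata, one C. krusei). Inocula were 10³/mL, pre-grown 18 h at 37 °C. Compound was twofold-diluted over 0.25–256 µg/mL and read at 24 h, 37 °C for visible growth.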

[9] = test system: Candida albicans; experiment: In vitro antifungal activity against 40 strains of Candida albicans at pH 5.8; value ranges from 128 to >256; method in brief: as §2
[10] = test system: Candida; experiment: Tested in vitro for antifungal activity against Candida species. at pH 5.8 (percent of resistant species at 256 ug/mL); method in brief: as §4
[11] = test system: Candida; experiment: Tested in vitro for antifungal activity against Candida species. at pH 5.8; value ranges from 256 to >256
Method in brief: (§5)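 Fresh clinical isolates (two C. glabrata, one C. krusei) were pre-grown 18 h at 37 °C in Sabouraud dextrose broth. Broth double-dilution was run in Sabouraud broth at pH 5.8 or 7.2 over 0.25–256 µg/mL from a DMSO/water stock, with 10³/mL inoculum.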

[12] = biological target: Lanosterol 14-alpha demethylase (Candida albicans (strain SC5314 / ATCC MYA-2876) (Yeast), UniProt P10613); experiment: Anticandida activity- (MIC90 compound) / (MIC90 bifonazole)
[13] = test system: Candida albicans; experiment: In vitro antifungal activity against 40 strains of Candida albicans at pH 5.8; method in brief: as §2
[14] = test system: Candida albicans; experiment: In vitro antifungal activity against 40 strains of Candida albicans at pH 7.2; minimum inhibitory concentration value ranges from 128 to >256; method in brief: as §2
[15] = test system: Candida; experiment: Tested in vitro for antifungal activity against Candida species. at pH 7.2; method in brief: as §5
[16] = test system: Candida albicans; experiment: In vitro antifungal activity against 40 strains of Candida albicans at pH 5.8; value ranges from 128 to >256.; method in brief: as §2
[17] = test system: Candida; experiment: Tested in vitro for antifungal activity at pH 5.8; range is >250
Method in brief: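 Serial two-fold broth dilution was run in Sabouraud broth at pH 5.8 over 0.25–256 µg/mL, against clinical Candida isolates (40 C. albicans; 2 C. glabrata plus 1 C. krusei). Inoculum was 10³/mL after 18 h pre-culture at 37 °C. No visible growth versus a DMSO/water blank was read at 24 h, 37 °C; the range spans per-strain MICs.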

[18] = test system: Candida; experiment: Tested in vitro for antifungal activity against Candida species. at pH 5.8; (percent of resistant species at 256 ug/mL); method in brief: as §4
[19] = test system: Candida; experiment: Tested in vitro for antifungal activity against Candida species. at pH 7.2; (percent of resistant species at 256 ug/mL); method in brief: as §4
[20] = test system: Candida; experiment: Tested In vitro for antifungal activity against candida Spp (Candida glabrata, Candida krusei) at pH 5.8
Method in brief: (§6)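 Inocula were 10³/mL, pre-grown 18 h at 37 °C. MIC is the lowest concentration with no visible growth versus a blank at 24 h, 37 °C. The mean MIC is ΣMICi over the strain number; MIC50/MIC90 are also reported.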

[21] = test system: Candida; experiment: Tested in vitro for antifungal activity against candida Spp (Candida glabrata, Candida krusei) at pH 7.2 (percent of resistant species at 256 ug/mL); method in brief: as §4
[22] = test system: Candida albicans; experiment: In vitro antifungal activity against 40 strains at pH 7.2,(percent of resistant species at 256 ug/mL); method in brief: as §1
[23] = test system: Candida; experiment: Tested In vitro for antifungal activity against candida Spp (Candida glabrata, Candida krusei) at pH 7.2; method in brief: as §6
[24] = test system: Candida albicans; experiment: Tested In vitro for antifungal activity at pH 5.8
[25] = test system: Candida albicans; experiment: In vitro antifungal activity against 40 strains at pH 7.2 minimum inhibitory concentration
Method in brief: (§7)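 Inocula were 10³/mL, pre-grown 18 h at 37 °C. MIC is the lowest concentration with no visible growth versus a DMSO/water blank at 24 h, 37 °C. The mean MIC is ΣMICi over the total strain number; MIC50/MIC90 cover 50%/90% of strains.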

[26] = test system: Candida albicans; experiment: In vitro antifungal activity against 40 strains at pH 5.8,(percent of resistant species at 256 ug/mL); method in brief: as §1
[27] = test system: Candida albicans; experiment: In vitro antifungal activity against 40 strains at pH 7.2; method in brief: as §7
[28] = test system: Candida; experiment: In vitro antifungal activity against candida Spp (Candida glabrata, Candida krusei) at pH 5.8,(percent of resistant species at 256 ug/mL); method in brief: as §4
[29] = test system: Candida albicans; experiment: In vitro antifungal activity against 40 strains of Candida albicans at pH 5.8; value ranges from <0.25 to 8; method in brief: as §2
[30] = test system: Candida; experiment: Tested in vitro for antifungal activity against Candida species. at pH 5.8; value ranges from <0.25 to 0.25; method in brief: as §5
[31] = test system: Candida; experiment: Tested In vitro for antifungal activity against Candida species. at pH 7.2; (range is from 0.5 to 1); method in brief: as §3
[32] = test system: Candida albicans; experiment: In vitro antifungal activity against 40 strains of Candida albicans at pH 7.2; minimum inhibitory concentration; value ranges from <0.25 to 16; method in brief: as §2
[33] = test system: Candida albicans; experiment: In vitro antifungal activity against 40 strains of Candida albicans at pH 7.2; (percent of resistant species (R) at 256 ug/mL); method in brief: as §1

Lanosterol 14-alpha demethylase, sequence (P10613 whole entry): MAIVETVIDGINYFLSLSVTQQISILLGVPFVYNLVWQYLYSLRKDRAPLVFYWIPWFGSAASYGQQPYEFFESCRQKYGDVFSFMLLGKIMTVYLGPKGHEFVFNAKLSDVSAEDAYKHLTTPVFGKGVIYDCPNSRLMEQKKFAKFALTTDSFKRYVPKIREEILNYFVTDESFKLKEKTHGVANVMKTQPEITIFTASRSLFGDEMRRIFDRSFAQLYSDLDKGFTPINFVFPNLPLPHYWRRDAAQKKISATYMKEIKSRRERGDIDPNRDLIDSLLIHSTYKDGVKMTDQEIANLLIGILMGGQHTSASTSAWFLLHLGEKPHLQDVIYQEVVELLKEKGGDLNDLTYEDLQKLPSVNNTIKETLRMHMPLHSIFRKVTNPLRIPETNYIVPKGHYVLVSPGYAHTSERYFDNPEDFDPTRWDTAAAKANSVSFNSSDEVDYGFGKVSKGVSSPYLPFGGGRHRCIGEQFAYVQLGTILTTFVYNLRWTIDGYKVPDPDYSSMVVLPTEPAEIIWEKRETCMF

Row | SMILES | Resistance [1] [%] | MIC [2] [µg/mL] | MIC50 [2] [µg/mL] | MIC90 [2] [µg/mL] | MIC [4] [µg/mL] | MIC50 [4] [µg/mL] | MIC90 [4] [µg/mL] | Resistance [5] [%] | MIC [6] [µg/mL] | MIC50 [6] [µg/mL] | MIC90 [6] [µg/mL] | Resistance [8] [%] | Ratio [12] | MIC [13] [µg/mL] | MIC50 [13] [µg/mL] | MIC90 [13] [µg/mL] | Resistance [18] [%] | also measured
1 | Nc1ccc(-c2c[nH]cc2[C@@H](c2ccc(Cl)cc2Cl)n2ccnc2)cc1 | 80 | 85 (≈ 222 µM) | > 256 | > 256 | 256 (≈ 668 µM) | > 256 | > 256 | 54 | 256 (≈ 668 µM) | > 256 | > 256 | 67 | 52 | 219 (≈ 572 µM) | > 256 | > 256 | – | Range [3]: >256 µg/mL; Range [7]: 128 µg/mL; Range [9]: >128 µg/mL; Resistance [10]: 67%; Range [11]: >256 µg/mL
2 | Clc1ccc(-c2c[nH]cc2[C@@H](c2ccc(Cl)cc2Cl)n2cncn2)cc1 | 68 | 128 (≈ 317 µM) | > 256 | > 256 | – | – | – | 97 | – | > 256 | > 256 | – | 49 | 209 (≈ 519 µM) | > 256 | > 256 | 100 | Range [14]: >256 µg/mL; MIC50 [15]: > 256 µg/mL; MIC90 [15]: > 256 µg/mL; Range [15]: >256 µg/mL; Range [16]: >256 µg/mL; Range [17]: >256 µg/mL; Resistance [19]: 100%
3 | c1ccc(-c2ccc(C(c3ccccc3)n3ccnc3)cc2)cc1 (stereo not given) [BIFONAZOLE] | – | – | – | – | – | – | – | – | – | – | – | – | – | – | – | – | – | MIC [20]: 4 µg/mL (≈ 12.9 µM); MIC50 [20]: 4 µg/mL (≈ 12.9 µM); MIC90 [20]: 32 µg/mL (≈ 103 µM); Range [20]: 2 µg/mL; Resistance [21]: 0%; Resistance [22]: 0%; MIC [23]: 4.16 µg/mL (≈ 13.4 µM); MIC50 [23]: 4 µg/mL (≈ 12.9 µM); MIC90 [23]: 8 µg/mL (≈ 25.8 µM); Range [23]: 0.5 µg/mL; MIC [24]: 5.85 µg/mL (≈ 18.8 µM); MIC50 [24]: 2 µg/mL (≈ 6.44 µM); MIC90 [24]: 4 µg/mL (≈ 12.9 µM); Range [24]: 1 µg/mL; Range [25]: 0.5 µg/mL; Resistance [26]: 0%; MIC [27]: 2.44 µg/mL (≈ 7.86 µM); MIC50 [27]: 2 µg/mL (≈ 6.44 µM); MIC90 [27]: 4 µg/mL (≈ 12.9 µM); Resistance [28]: 0%
4 | Clc1ccc(COC(Cn2ccnc2)c2ccc(Cl)cc2Cl)c(Cl)c1 (stereo not given) [MICONAZOLE] | 0 | 1.16 (≈ 2.79 µM) | 0.5 (≈ 1.2 µM) | 2 (≈ 4.81 µM) | 0.83 (≈ 1.99 µM) | 1 (≈ 2.4 µM) | 1 (≈ 2.4 µM) | – | 0.156 (≈ 0.375 µM) | 0.5 (≈ 1.2 µM) | 8 (≈ 19.2 µM) | 0 | – | 0.57 (≈ 1.37 µM) | 0.5 (≈ 1.2 µM) | 2 (≈ 4.81 µM) | 0 | Range [29]: < 8 µg/mL; Range [30]: <0.25 µg/mL; Range [31]: 1 µg/mL; Range [32]: 16 µg/mL; Resistance [33]: 0%
